High-throughput results deposited in PubChem by Johns Hopkins Ion Channel Center.
Sampled rows, rich in hits. Any-hit rate of the full collection: about 2.3%.
TRPC6 activator: mouse TRPC6 channel activation; AID 2550; 310,000 compounds, 0.13% hits; HEK293-TRPC6 membrane potential dye fluorescence; hits give high values; B-score at 10 µM;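 active = B-score of the integrated fluorescence ratio above library mean plus 3 SD, and starting fluorescence ratio within library mean plus 5 SD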;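 also: higher score means more depolarization so channel activation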
TRPC4 agonist: activators of mouse TRPC4 channel | Q9QUQ5 | HEK293 TRPC4beta/mu-opioid, Fluo4 calcium fluorescence; hits give high values | B-score at 10 µM | 310,000 compounds, 0.49% hits;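 active = B-score above 5 SD of library B-scores, and initial fluorescence ratio not above library mean plus 5 SD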;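 also: positive B-score marks a calcium rise read as TRPC4 activation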
Target sequence (Q9QUQ5 whole entry, looked up): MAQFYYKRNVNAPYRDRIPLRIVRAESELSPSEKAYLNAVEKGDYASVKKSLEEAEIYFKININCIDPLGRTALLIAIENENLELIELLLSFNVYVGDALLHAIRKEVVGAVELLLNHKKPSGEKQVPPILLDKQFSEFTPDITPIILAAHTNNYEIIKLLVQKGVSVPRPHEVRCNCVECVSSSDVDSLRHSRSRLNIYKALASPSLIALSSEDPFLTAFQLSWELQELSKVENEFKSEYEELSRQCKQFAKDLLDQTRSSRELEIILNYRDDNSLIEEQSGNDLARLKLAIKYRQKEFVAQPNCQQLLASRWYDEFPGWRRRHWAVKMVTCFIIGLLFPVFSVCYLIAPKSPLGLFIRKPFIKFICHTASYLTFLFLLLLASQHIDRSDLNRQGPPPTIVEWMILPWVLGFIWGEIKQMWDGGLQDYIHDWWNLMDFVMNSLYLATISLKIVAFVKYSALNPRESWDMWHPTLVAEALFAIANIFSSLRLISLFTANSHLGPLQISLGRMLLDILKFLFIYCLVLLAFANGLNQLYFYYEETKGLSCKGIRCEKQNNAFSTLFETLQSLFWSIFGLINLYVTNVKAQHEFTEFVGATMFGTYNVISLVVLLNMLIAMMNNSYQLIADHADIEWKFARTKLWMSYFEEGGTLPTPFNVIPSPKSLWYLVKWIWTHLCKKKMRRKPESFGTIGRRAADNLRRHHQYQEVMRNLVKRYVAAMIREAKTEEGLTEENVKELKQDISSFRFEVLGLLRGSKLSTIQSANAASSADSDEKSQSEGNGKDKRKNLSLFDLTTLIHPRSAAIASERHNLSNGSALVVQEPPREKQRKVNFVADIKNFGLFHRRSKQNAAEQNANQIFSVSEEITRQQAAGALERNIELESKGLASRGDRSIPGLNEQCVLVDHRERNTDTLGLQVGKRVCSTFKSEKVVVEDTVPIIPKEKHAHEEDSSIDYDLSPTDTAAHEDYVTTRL
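Technique: kinetic Fluo4 calcium fluorescence; Test system: TRPC4beta and mu-opioid receptor HEK293 stable cells; Measure: B-scored integrated calcium fluorescence ratio; Benchmarks: low control buffer alone, high control maximal DAMGO; Schedule: 45 min room-temperature Fluo4 loading, 110 s read.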
TRPC4 inh: blocks the mouse TRPC4 cation channel; HEK293 TRPC4beta/mu-opioid, DAMGO-evoked Fluo4 calcium flux; hits give low values; B-score at 10 µM; 300,000 compounds, 0.39% hits;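 active = B-score over 3 SD under the library average, no early fluorescence shift, positive overall ratio signal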
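Assay system: HEK293 cells with stable TRPC4beta plus mu-opioid receptor expression. Dosing: single dose. Measured by: Fluo4 Ca2+ flux fluorescence. Also added: DAMGO in two steps, submaximal then maximal. Read-out: B score from integrated Fluo4 fluorescence ratio.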
TRPC4 PAM: allosteric potentiators of mouse TRPC4 channel. B-score at 10 µM. HEK293 TRPC4beta/mu-opioid, DAMGO EC20, Fluo-4 Ca2+ flux; hits give high values. Q9QUQ5. 310,000 compounds, 0.42% hits;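 active = B-score of calcium response area above 5 SD of library B-scores, with initial fluorescence ratio within 5 SD of library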;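 also: B-score of integrated fluorescence ratio over time as area under calcium response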
TRPC6 inhibitor: mouse TRPC6 channel inhibition; Q61143; HEK293-TRPC6, membrane potential dye, ACh-evoked depolarization; hits give low values; B-score at 10 µM; 310,000 compounds, 1.1% hits; AID 2553;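 active = B-score under library mean minus 3 SD, initial fluorescence not abnormally high, positive integrated signal ratio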;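 also: B-score derived from integrated fluorescence ratio over the kinetic read; more negative B-score means stronger inhibition of depolarization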
TRPC4 spec 2: mouse TRPC4 off-target activity of TRPC6 inhibitors, second screen | shares compounds with TRPC6 inhibitor | HEK293 TRPC4/MOR, membrane potential dye fluorescence; channel activated by saturating DAMGO dose | 920 compounds, 42% hits | inhibition, % at 10 µM;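 active = compounds whose fluorescence signal differed from control wells by over 3 SD, either direction, in both duplicate plates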
TRPC4 spec: selectivity of TRPC6 inhibitors: effect on mouse TRPC4; activity change, negative = inhibition, % at 10 µM; AID 2777; shares compounds with TRPC6 inhibitor; HEK293 TRPC4/mu-opioid, membrane potential fluorescence; 920 compounds, 61% hits;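 active = rise or fall in signal beyond 3 SD of buffer-only wells in both replicate plates, either sign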;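 also: integrated kinetic ratio of fluorescence range over baseline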
HEK293 MPD ctr 2-1: parental HEK293 nonspecific activity of TRPC6 inhibitors, second screen; shares compounds with TRPC6 inhibitor; parental HEK293 membrane potential dye fluorescence; maximal acetylcholine challenge after compound addition; signal change vs control, % at 10 µM; 920 compounds, 31% hits; AID 2779;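 active = membrane potential signal moving either way by over 3 SD of the maximum-effect control, in both duplicate plates, meaning non-specific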
HEK293 MPD ctr-1: counter-screen for TRPC6 inhibitors: effect in parental HEK293 cells | shares compounds with TRPC6 inhibitor | parental HEK293 membrane potential dye fluorescence | membrane potential signal change, % at 10 µM | 920 compounds, 60% hits | AID 2780;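 active = membrane potential signal shifting up or down by more than 3 SD of buffer-only wells, on both duplicate plates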
HEK293 MPD ctr-2: checks TRPC6 modulator effects in parental HEK293 cells; AID 488924; 2,400 compounds, 51% hits; shares compounds with TRPC6 inhibitor; membrane potential signal change, % at 10 µM; membrane potential dye fluorescence;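 active = membrane potential signal moves up or down beyond 5 SD from buffer-only wells, on both duplicate plates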
HEK293 MPD ctr 2-2: parental HEK293 nonspecific activity of TRPC6 modulators, second screen; AID 488926; inhibition, % at 10 µM; membrane potential dye fluorescence; after compound, maximal acetylcholine stimulation; shares compounds with TRPC6 inhibitor; 2,400 compounds, 14% hits;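 active = membrane potential signal drops by more than 5 SD from the mean control signal, in both duplicate plates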;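 also: plate controls were acetylcholine ECmax control wells for no effect and buffer only wells for full effect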
TRPC4/MOR mod: tests whether TRPC6 modulators also affect mouse TRPC4; 2,400 compounds, 69% hits; shares compounds with TRPC6 inhibitor; HEK293 TRPC4/mu-opioid, membrane potential fluorescence; percent change from control (negative = decrease, positive = increase), % at 10 µM; AID 488927;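 active = membrane potential signal moved up or down beyond 5 SD of buffer control wells, in both duplicate plates, actives on both sides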;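 also: plate controls were assay buffer wells for no effect and DAMGO maximal-effect wells for full effect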
TRPC4/MOR inh 2: second selectivity test of TRPC6 modulators against mouse TRPC4; shares compounds with TRPC6 inhibitor; HEK293 TRPC4/mu-opioid, membrane potential dye fluorescence; stimulated with maximal-effect DAMGO; 2,400 compounds, 55% hits; inhibition, % at 10 µM;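 active = drop in membrane potential signal beyond 5 SD of the control wells in both duplicate plates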;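 also: TRPC4 counter screen for TRPC6 hits run under conditions tuned for TRPC6 not TRPC4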
TRPC6 block conf: mouse TRPC6 inhibitor confirmation; inhibition, % at 10 µM; AID 488960; HEK293-TRPC6, membrane potential dye, ACh-evoked depolarization; 3,300 compounds, 43% hits; shares compounds with TRPC6 inhibitor;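 active = fluorescence ratio falls more than 5 SD below the full-stimulation control mean, in both duplicate runs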;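 also: integrated fluorescence ratio of peak minus minimum over baseline after agonist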
TRPC6 act conf: confirmation of mouse TRPC6 activators; shares compounds with TRPC6 inhibitor; HEK293-TRPC6 membrane potential dye fluorescence, FDSS; activation, % at 10 µM; 2,800 compounds, 11% hits; AID 488961;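 active = ratio signal rise beyond 5 SD above unstimulated control wells' mean, seen in both duplicate runs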;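 also: plate controls were buffer EC0 wells for no effect and acetylcholine ECmax response for full effect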
* hit, by the source's call; i = inactive; nt = no result shown.

SMILES	TRPC6 activator	TRPC4 agonist	TRPC4 inh	TRPC4 PAM	TRPC6 inhibitor	HEK293 MPD ctr-2	HEK293 MPD ctr 2-2	TRPC4/MOR mod	TRPC4/MOR inh 2	TRPC6 block conf	TRPC6 act conf	others
Cc1ccc(-c2cc(-c3ccc(C)cc3)[n+](-c3ccccc3)c(-c3ccc(C)cc3)c2)cc1	i	82*	i	i	-8.7*	nt	nt	nt	nt	101%*	i	TRPC4 spec 2=41%*;TRPC4 spec=3.5%*;HEK293 MPD ctr 2-1=i;HEK293 MPD ctr-1=6.0%*
Brc1ccc(CN2CCNCC2)s1	i	i	i	14*	i	nt	nt	nt	nt	nt	nt
CC(=O)OC1CCC2(/C=N/O)C(=CCC3C4CCC(=O)C4(C)CCC32)C1 (centres undefined)	i	i	i	i	i	nt	nt	nt	nt	nt	nt
CC1(C(O)(C#CCN2CCCCC2)c2ccccc2)CCCC1 (centres undefined)	i	i	i	i	-7.1*	142%*	106%*	26%*	44%*	91%*	nt
COc1cc(C)c(CNCCc2c[nH]c3ccccc23)cc1C	i	144*	i	i	i	nt	nt	nt	nt	nt	nt
COc1cc2c(cc1OC)-c1c(OC)c(OC)cc3c1C(C2)N(C)CC3 (centres undefined)	i	i	i	i	-5.4*	-234%*	i	-44%*	51%*	53%*	i
COc1ccccc1[As](=O)(O)CC(O)COc1ccc(Cl)cc1Cl (centres undefined)	i	i	i	i	i	nt	nt	nt	nt	nt	nt
Cc1cc(C)[n+](CCCC[n+]2c(C)cc(C)cc2C)c(C)c1	i	i	i	i	-8.9*	-438%*	98%*	-70%*	59%*	66%*	i
CC(C)c1oc(=O)cc2c1[C@@H](O)[C@H]1OC(=O)[C@@]3(C)C[C@@H](O)[C@@H](O)[C@@]2(C)C13 (some centres undefined)	i	i	i	i	i	nt	nt	nt	nt	nt	nt
Cc1ccc(-n2c(C)cc(/C=C3/C(=O)NC(=O)N(Cc4ccco4)C3=O)c2C)cc1	i	i	i	i	i	nt	nt	nt	nt	nt	nt
CN(C)c1ccc(CN2CC=C(c3ccc(F)cc3)CC2)cc1	i	i	i	i	-7.9*	nt	nt	nt	nt	i	i	TRPC4 spec 2=75%*;TRPC4 spec=i;HEK293 MPD ctr 2-1=i;HEK293 MPD ctr-1=i
COC(=O)C1=C(c2ccccc2)C[C@@H]2CC[C@H]1N2C(=O)NC1CCCCC1	i	i	i	i	i	nt	nt	nt	nt	nt	nt
Cc1cc(C)nc(N2Cc3ccccc3C2=N)n1	i	i	i	i	i	nt	nt	nt	nt	nt	nt
COc1ccccc1Sc1ccccc1CC(C)N (centres undefined)	i	i	i	i	-5*	i	i	i	66%*	44%*	i
